This is a sample that favours compounds with a hit; in the whole collection about 3.8% have one here.
Kir21 block = inhibitors of mouse Kir2.1 inward-rectifier potassium channel; Inward rectifier potassium channel 2 (Mus musculus), P35561; HEK293-Kir2.1, FluxOR thallium flux fluorescence; active compounds read low; B-score at 10 µM; 310,000 tested, 0.85% active; AID 1672, 2009;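 active = fluorescence ratio B-score at or below minus 3 SD of library scores, with starting-brightness B-score within 2 SD, cut at about -4.2 in these data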;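 also: channel flux triggered by added potassium and thallium sulfate stimulus; B-score of peak minus minimum fluorescence over baseline after thallium stimulus; more negative B-score means stronger Kir2.1 block with less thallium influx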
KCNK9 inh = KCNK9 potassium channel inhibitors, primary screen, HEK293 cells, thallium flux; 310,000 tested, 1.2% active; B-score at 10 µM; AID 488922, 2010; Potassium channel subfamily K member 9 (Homo sapiens), Q9NPC2; FluxOR thallium flux fluorescence; active compounds read low;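 active = ratio B-score over 3 SD below the library mean, with starting fluorescence within 5 SD of its mean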;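 also: negative B-score means less thallium flux so channel inhibition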
Target sequence (Q9NPC2 whole entry, looked up): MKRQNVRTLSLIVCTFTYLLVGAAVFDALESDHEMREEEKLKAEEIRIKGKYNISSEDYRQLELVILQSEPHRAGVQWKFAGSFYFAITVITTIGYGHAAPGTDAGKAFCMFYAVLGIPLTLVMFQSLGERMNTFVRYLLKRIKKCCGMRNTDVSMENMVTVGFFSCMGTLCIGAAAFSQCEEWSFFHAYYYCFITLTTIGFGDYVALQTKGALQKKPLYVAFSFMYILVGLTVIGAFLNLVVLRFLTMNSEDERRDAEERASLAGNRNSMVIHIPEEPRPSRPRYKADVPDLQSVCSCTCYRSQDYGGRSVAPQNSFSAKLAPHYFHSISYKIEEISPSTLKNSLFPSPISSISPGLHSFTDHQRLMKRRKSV
hERG rescue = hERG rescue from dofetilide block, primary screen, cell-based, CHO-hERG, FluxOR thallium flux, dofetilide IC70 | dofetilide IC70 present | activation (rescue from dofetilide block), less the hit threshold, % at 10 µM | 310,000 tested, 0.51% active | AID 1511, 2009;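 active = activation above the mean of controls blocked by dofetilide plus 5 SD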;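 also: thallium influx through hERG after potassium depolarization seen as dye fluorescence rise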
KCNQ1 block = inhibitors of human KCNQ1 channel, primary screen, cell-based, thallium flux, high-throughput; CHO-K1 KCNQ1, FluxOR thallium flux fluorescence; active compounds read high; AID 2642, 2010; 310,000 tested, 1.3% active; Potassium voltage-gated channel subfamily KQT member 1 (Homo sapiens), P51787; B-score at 10 µM;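 active = compounds whose thallium flux B-score, printed positive for inhibition, exceeds three library SD while starting fluorescence stays within three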;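 also: channel opened by potassium depolarization with thallium stimulus after 20 min compound exposure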
KCNQ1 act = potentiators or activators of KCNQ1 channel, primary screen, cell-based, thallium flux, high-throughput; Potassium voltage-gated channel subfamily KQT member 1 (Homo sapiens), P51787; CHO-K1 KCNQ1, thallium flux FluxOR fluorescence; active compounds read high; B-score at 10 µM; 310,000 tested, 0.35% active;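 active = fluorescence ratio B-score, a plate-corrected score, at least three library SD, with initial intensity B-score within 5 SD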
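Doses: Single concentration per compound, DMSO matched to controls | Test system: KCNQ1-transfected CHO-K1 cells | Timing: 90 min dye loading and 20 min compound exposure, both at room temperature | Measured by: Kinetic FluxOR thallium fluorescence, 10-s 1-Hz baseline, 110-s post-stimulus read | Medium: Assay buffer with matched DMSO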
KCNK3 inh = human KCNK3 channel inhibitors, primary screen, CHO cells, FluxOR thallium flux, B-score; Potassium channel subfamily K member 3 (Homo sapiens), O14649; FluxOR fluorescence; active compounds read low; B-score at 10 µM; 340,000 tested, 0.84% active;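 active = B-score under library mean minus 4 SD, starting fluorescence ratio at most library mean plus 5 SD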;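 also: more negative B-score means stronger inhibition of thallium flux through KCNK3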
Starred values were filed as active, the others as inactive.

Screening O=C(N/N=C\c1cn(-c2ccccc2)nc1-c1ccccc1)c1ccc(Br)o1 returned Kir21 block 1.85, KCNK9 inh -7.13*, hERG rescue -8.8, KCNQ1 block 13*, KCNQ1 act inactive and KCNK3 inh inactive.
Cc1ccc(NCc2nnc(SCC(=O)N3c4ccccc4Sc4ccccc43)o2)c(C)c1 was read as Kir21 block -0.17, KCNK9 inh inactive, hERG rescue -8.9, KCNQ1 block inactive, KCNQ1 act inactive and KCNK3 inh inactive.
For O=C(CSc1ccc(Br)cc1)NCC(c1ccco1)N1CCCCC1 (stereo not given) the results were Kir21 block -3.07, KCNK9 inh inactive, hERG rescue -10.7, KCNQ1 block inactive, KCNQ1 act inactive and KCNK3 inh inactive.
CCOc1ccc2[nH]c(=O)c(CN(Cc3ccco3)C(CC)c3nnnn3Cc3ccccc3)cc2c1 (stereo not given) was read as Kir21 block 0.31, KCNK9 inh inactive, hERG rescue -7.8, KCNQ1 block 8*, KCNQ1 act inactive and KCNK3 inh inactive.
Cc1ccn2c(NC(=O)C(C)(C)Oc3ccc(Cl)cc3)c(-c3cccs3)nc2c1 was read as Kir21 block -0.83, KCNK9 inh -7.39*, hERG rescue -15.4, KCNQ1 block inactive, KCNQ1 act inactive and KCNK3 inh inactive.
For O=C(NCC1CC1)c1cc(-c2ccccc2)nn1CC1CC(c2cccc([N+](=O)[O-])c2)=NO1 (stereo not given) the results were Kir21 block 2.79, KCNK9 inh -8.34*, hERG rescue -8.2, KCNQ1 block inactive, KCNQ1 act inactive and KCNK3 inh inactive.
Cc1ccc(N2C(=O)c3ccccc3C2C(=O)c2ccc(O)cc2O)cc1 (stereo not given) was read as Kir21 block 0.92, KCNK9 inh inactive, hERG rescue -2.1, KCNQ1 block inactive, KCNQ1 act inactive and KCNK3 inh inactive.
`CCOC(=O)c1c(C)[nH]c(C)c1C(=O)CSc1nc2ccccc2c(=O)n1-c1ccc(Cl)cc1` gave Kir21 block 0.05, KCNK9 inh inactive, hERG rescue -8.7, KCNQ1 block 6*, KCNQ1 act inactive and KCNK3 inh inactive.
`COc1ccccc1N1CCN(C(=O)c2sc3ncnc(N4CCN(c5ccccn5)CC4)c3c2C)CC1` gave Kir21 block 0.23, KCNK9 inh inactive, hERG rescue -14.9, KCNQ1 block inactive, KCNQ1 act inactive and KCNK3 inh inactive.
Screening CCOC(=O)c1c(N)sc(C(O)(C(F)(F)F)C(F)(F)F)c1-c1ccccc1 returned Kir21 block -0.86, KCNK9 inh -7.53*, hERG rescue -18.4, KCNQ1 block inactive, KCNQ1 act inactive and KCNK3 inh inactive.
Screening CN(C)CCCn1c(N)c(S(=O)(=O)c2ccccc2)c2nc3ccccc3nc21 returned Kir21 block 0.35, KCNK9 inh inactive, hERG rescue -16.8, KCNQ1 block inactive, KCNQ1 act inactive and KCNK3 inh inactive.
CCOc1cccc(-c2c(C(=O)N/N=C(\C)c3ccccn3)nnn2-c2nonc2N)c1 was read as Kir21 block -0.5, KCNK9 inh -7.02*, hERG rescue -14.0, KCNQ1 block inactive, KCNQ1 act inactive and KCNK3 inh inactive.
Screening N#C/C(=C\c1cccnc1)C(=O)Nc1cccc2ccccc12 returned Kir21 block -4.52*, KCNK9 inh inactive, hERG rescue -4.9, KCNQ1 block inactive, KCNQ1 act inactive and KCNK3 inh inactive.
`CN(C)c1ccc(NC(=O)Cn2ncn3c(cc4ccccc43)c2=O)cc1` gave Kir21 block -0.04, KCNK9 inh inactive, hERG rescue 8.9*, KCNQ1 block inactive, KCNQ1 act inactive and KCNK3 inh inactive.
For O=C(NC1CCCC1)C(c1cccnc1)N(Cc1ccccc1F)C(=O)c1csnn1 (stereo not given) the results were Kir21 block -1.01, KCNK9 inh inactive, hERG rescue -11.3, KCNQ1 block inactive, KCNQ1 act inactive and KCNK3 inh inactive.
Screening CCCCc1sc(-c2c(C#N)c(N)nc3c2CCCCC3)cc1[N+](=O)[O-] returned Kir21 block 1.3, KCNK9 inh -6.74*, hERG rescue -4.1, KCNQ1 block inactive, KCNQ1 act inactive and KCNK3 inh inactive.
O=C(CNS(=O)(=O)c1c(Cl)cccc1Cl)N1CCCCCC1 was read as Kir21 block -4.57*, KCNK9 inh inactive, hERG rescue -1.9, KCNQ1 block inactive, KCNQ1 act inactive and KCNK3 inh inactive.
